In brackets after ≈: the same amount, converted by molar mass. Several values for one entry are separate records, joined by “and”; a condition that tells them apart may be missing. Identical values can stand only once. Like-named read-outs stand apart in the source and are kept apart here.
Key:
HCV genotype 1 [1] = type: in vivo, Hepatitis C virus; settings: 14 days
Procedure, shortened: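 Reanalysed phase 1 data. Chronically infected patients were randomised 8:2 to oral test compound or placebo for 14 days, and placebo recipients were excluded. HCV RNA was measured in blood drawn at 0, 2, 4, 6, 8, 12, 16, 24, 26, 28, 30, 48 and 52 h, on days 6 and 8 pre- and post-dose, and on day 13.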

[2] = Two-compartment population PK model fitted to danoprevir plasma concentrations; type: in vivo, patients
HCV [3] = test: PK/VK model fitted to HCV RNA kinetics during danoprevir monotherapy; type: in vivo, Hepatitis C virus; settings: for minimal effectiveness: at Cmin
HCV [4] = test: Varying effectiveness; type: in vivo, Hepatitis C virus; settings: VE model
Procedure, shortened: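 Standard viral kinetic model with constant target cells, fitted to log10 viral load only, without PK data. Effectiveness = Dose/(ED50+Dose)·(1−e^(−kt)), where Dose is the total daily amount. Population mixed-effects fit by maximum likelihood. Per-patient effectiveness was averaged over days 0–2 and 0–14, then over each cohort. First-phase decline = −log10(1−ε).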

HCV [5] = settings: 200 mg tid, multiscale model; cited from earlier work
HCV [6] = settings: in combination with mericitabine, 14 days, no viral breakthrough; cited from earlier work
HCV genotype 1 [7] = settings: cited from earlier work
HCV [8] = settings: monotherapy, doses of 200 and 500 mg/day; cited from earlier work
[9] = Cohort 5: 300 mg bid, non-responder
[10] = PK/VK model, Cohort 1: 100 mg bid, TN
[11] = PK/VK model, Cohort 2: 100 mg tid, TN
[12] = PK/VK model, Cohort 3: 200 mg bid, TN
[13] = PK/VK model, Cohort 4: 200 mg tid, TN
[14] = PK/VK model, Cohort 5: 300 mg bid, non-responder
[15] = after first intake, 100 mg bid dose

In the case of `CC(C)(C)OC(=O)N[C@H]1CCCCC/C=C\[C@@H]2C[C@@]2(C(=O)NS(=O)(=O)C2CC2)NC(=O)[C@@H]2C[C@@H](OC(=O)N3Cc4cccc(F)c4C3)CN2C1=O` [danoprevir], the “Total viral decline (median)” value (HCV genotype 1 [1]; Cohort 1: 100 mg bid, treatment-naïve) is reported as 2.0 Log10 IU/mL, the “Total viral decline (median)” value (HCV genotype 1 [1]; Cohort 2: 100 mg tid, TN) is reported as 2.7 Log10 IU/mL and the “Total viral decline (median)” value (HCV genotype 1 [1]; Cohort 4: 200 mg tid, TN) is reported as 3.9 Log10 IU/mL. The “Total viral decline (median)” value (HCV genotype 1 [1]; [9]) was 2.7 Log10 IU/mL, the Cmax ([2]; human, plasma, oral) was 2.67 to 589 ng/mL and the Vd/F ([2]; human, plasma, oral) was 2100 ± 360 L. The k el ([2]; human, plasma, oral) was 0.000283 s⁻¹, the “k21 (backward rate constant between compartments)” value ([2]; population estimate±standard error, all cohorts) was 0.81 h⁻¹ and 0.81 ± 0.17 h⁻¹ and the “Tlag (post-dose lag-time)” value ([2]; population estimate±standard error, all cohorts, oral) was 0.50 h and 0.50 ± 0.057 h. The “Tk0 (time over which danoprevir is absorbed)” value ([2]; population estimate±standard error, all cohorts, zero-order absorption) was 0.58 h and 0.58 ± 0.13 h, the “final effectiveness in blocking viral production” value (HCV [3]; 200 mg tid) was 99.4% and the “Average effectiveness over the first 2 days of dosing ε2” value (HCV [3]; [10]) was 0.946. The “Average effectiveness over the full 14-day dosing period ε14” value (HCV [3]; [10]) was 0.95 and 0.953, the “Predicted first-phase log decline, i.e. −log10(1−ε2)” value (“Predicted first-phase log decline” below) (HCV [3]; [10]) was 1.27 log10 and the “Average effectiveness over the first 2 days of dosing ε2” value (HCV [3]; [11]) was 0.981. For the same molecule, the “Average effectiveness over the full 14-day dosing period ε14” value (HCV [3]; [11]) was 0.990, the “Predicted first-phase log decline” value (HCV [3]; [11]) was 1.72 log10 and the “Average effectiveness over the first 2 days of dosing ε2” value (HCV [3]; [12]) was 0.966. The “Average effectiveness over the full 14-day dosing period ε14” value (HCV [3]; [12]) was 0.974, the “Predicted first-phase log decline” value (HCV [3]; [12]) was 1.47 log10 and the “Average effectiveness over the first 2 days of dosing ε2” value (HCV [3]; [13]) was 0.985. For the same molecule, the “Average effectiveness over the full 14-day dosing period ε14” value (HCV [3]; [13]) was 0.994, the “Predicted first-phase log decline” value (HCV [3]; [13]) was 1.83 log10 and the “Average effectiveness over the first 2 days of dosing ε2” value (HCV [3]; [14]) was 0.974. The “Average effectiveness over the full 14-day dosing period ε14” value (HCV [3]; [14]) was 0.982, the “Predicted first-phase log decline” value (HCV [3]; [14]) was 1.58 log10 and the minimal effectiveness (HCV [3]; PK/VK model, cohort 1 (lowest dose)) was 0.706. For the same molecule, the minimal effectiveness (HCV [3]; PK/VK model, cohort 4 (highest dose)) was 0.877, the “EC50 (plasma concentration at which effectiveness is 0.5 times its maximum)” value (HCV [3]; PK/VK model, in vivo, h=1, population estimate±standard error) was 0.0082 ± 0.0024 ng/mL (≈ 0.0112 nM) and the “δ (loss rate of infected cells, slope of second phase decline)” value (HCV [3]; PK/VK model, population estimate±standard error, all cohorts) was 0.18 day⁻¹ and 0.18 ± 0.024 day⁻¹. The “time to reach 95% of final effectiveness” value (HCV [3]; [15]) was no more than 30 min, the “time to reach 99% of final effectiveness” value (HCV [3]; [15]) was no more than 36 min and the “patients showing a rapid second phase (δ > 0.3 d^−1)” value (HCV [3]; all cohorts) was 30%. The “time to reach 99% of the final effectiveness” value (HCV [3]; model prediction, all doses) was “less than 1 hr”, the “Average effectiveness over the first 2 days of dosing ε2” value (HCV [4]; Cohort 1: 100 mg bid, TN) was 0.973 and the “Average effectiveness over the full 14-day dosing period ε14” value (HCV [4]; Cohort 1: 100 mg bid, TN) was 0.976. The “Predicted first-phase log decline” value (HCV [4]; Cohort 1: 100 mg bid, TN) was 1.57 log10, the “Average effectiveness over the first 2 days of dosing ε2” value (HCV [4]; Cohort 2: 100 mg tid, TN) was 0.982 and the “Average effectiveness over the full 14-day dosing period ε14” value (HCV [4]; Cohort 2: 100 mg tid, TN) was 0.984. For the same molecule, the “Predicted first-phase log decline” value (HCV [4]; Cohort 2: 100 mg tid, TN) was 1.74 log10, the “Average effectiveness over the first 2 days of dosing ε2” value (HCV [4]; Cohort 3: 200 mg bid, TN) was 0.985 and the “Average effectiveness over the full 14-day dosing period ε14” value (HCV [4]; Cohort 3: 200 mg bid, TN) was 0.988. For the same molecule, the “Predicted first-phase log decline” value (HCV [4]; Cohort 3: 200 mg bid, TN) was 1.82 log10, the “Average effectiveness over the first 2 days of dosing ε2” value (HCV [4]; Cohort 4: 200 mg tid, TN) was 0.990 and the “Average effectiveness over the full 14-day dosing period ε14” value (HCV [4]; Cohort 4: 200 mg tid, TN) was 0.992. For the same molecule, the “Predicted first-phase log decline” value (HCV [4]; Cohort 4: 200 mg tid, TN) was 2.00 log10, the “Average effectiveness over the first 2 days of dosing ε2” value (HCV [4]; [9]) was 0.990 and the “Average effectiveness over the full 14-day dosing period ε14” value (HCV [4]; [9]) was 0.992. The “Predicted first-phase log decline” value (HCV [4]; [9]) was 2.00 log10, the “ED50 (daily dose leading to 50% of the maximal effectiveness)” value (HCV [4]; estimate±standard error) was 4.85 ± 1.4 mg/day and the “k (rate constant for effectiveness increase)” value (HCV [4]; estimate±standard error) was 29.1 ± 13.0 day⁻¹ and 29.1 ± 13 day⁻¹. The “δ (loss rate of infected cells)” value (HCV [4]; estimate±standard error) was 0.184 ± 0.03 day⁻¹, the final population effectiveness (HCV [4]; highest dose given to treatment-naïve patients (cohort 4)) was 0.992 and the final population effectiveness (HCV [4]; lowest dose (cohort 1)) was 0.976. For the same molecule, the “effectiveness in blocking intracellular replication” value (HCV [5]) was 99.2%, the “enhancement of viral RNA degradation” value (HCV [5]) was “about 5 fold” and the “mean effectiveness on viral secretion” value (HCV [5]) was 56%. The “viral RNA decline” value (HCV [6]) was 5 logs, the cure rates (HCV genotype 1 [7]; genotype 1, with IFN and ribavirin, boosted with ritonavir) was “up to 93%” and the cure rates (HCV genotype 1 [7]; patients infected with genotype 1, in combination with IFN and ribavirin) was “up to 85%”.

In the case of `COc1ccc2c(O[C@@H]3C[C@H]4C(=O)N[C@]5(C(=O)O)C[C@H]5/C=C\CCCCC[C@H](NC(=O)OC5CCCC5)C(=O)N4C3)cc(-c3csc(NC(C)C)n3)nc2c1` [ciluprevir], the “δ (second phase decline)” value (HCV [8]) is listed as 0.22 to 0.36 day⁻¹.

From publication PMC4400215 (Antiviral therapy, 2014)
